Test results: ChEMBL document CHEMBL4033790, “Design and Synthesis of Novel Deuterated Ligands Functionally Selective for the γ-Aminobutyric Acid Type A Receptor (GABAAR) α6 Subtype with Improved Metabolic Stability and Enhanced Bioavailability” (J Med Chem, 2018)
≈ marks a conversion by molar mass, not a printed value. Blank lines part the entries; values can stand above or below the compound they belong to. Calls of active or inactive are those of the source. The calls are words filed in the database; no cut-off is given here.

Assays:
Liver = experiment: Half life in human liver microsomes at 10 uM by LC-MS/MS analysis; assay type: ADME, microsome
Procedure, shortened: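 Compound at 10 μM final was preincubated 5 min at 37 °C with NADPH regenerating system in phosphate buffer, pH 7.4. Human or mouse liver microsomes (0.5 mg/mL protein) were added to start the reaction. Samples were taken at 0 (no microsomes) and 10–60 min and measured by LC-MS/MS against an internal standard. Half-life = 0.693/k, with k the slope of ln peak-area ratio versus time. Three experiments, each in duplicate.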

[1] = Metabolic stability in human liver microsomes assessed as parent compound remaining at 10 uM after 60 mins by LC-MS analysis; assay type: ADME, microsome; settings: read-out: Stability
Procedure, shortened: (§1)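 The 60 min samples of the microsomal incubation (10 μM compound, human or mouse liver microsomes at 0.5 mg/mL, NADPH regenerating system, 37 °C) were analysed by LC-MS. Detection used SIM mode with dual ESI/APCI ionization, calibrated to the retention times and masses of the parent and its O-demethylated metabolites. Peak intensities were measured.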

[2] = Metabolic stability in mouse liver microsomes assessed as parent compound remaining at 10 uM after 60 mins by LC-MS analysis; assay type: ADME, microsome; settings: read-out: Stability; procedure, shortened: as §1
[3] = Drug metabolism in human liver microsomes assessed as CYP450 mediated-O-demethylated 7-hydroxy-2-(4-hydroxyphenyl)-2H-pyrazolo[4,3-c]quinolin-3(5H)-one metabolite formation after 60 mins by LC-MS analysis; assay type: ADME; settings: 1 h
Procedure, shortened: (§2)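 The 60-min samples from the human or mouse liver microsome incubations (10 µM compound, 0.5 mg/mL protein, NADPH regenerating system, 37 °C, pH 7.4) were run on LC-MS in SIM mode with dual ESI/APCI ionization. The method was calibrated to each component's retention time and mass, and the peak intensities of the parent and O-demethylated metabolites were measured.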

[4] = Drug metabolism in mouse liver microsomes assessed as CYP450 mediated-O-demethylated 7-hydroxy-2-(4-hydroxyphenyl)-2H-pyrazolo[4,3-c]quinolin-3(5H)-one metabolite formation after 60 mins by LC-MS analysis; assay type: ADME; settings: 1 h; procedure, shortened: as §2
[5] = Drug metabolism in human liver microsomes assessed as CYP450 mediated-O-demethylated 2-(4-hydroxyphenyl)-7-(trideuteriomethoxy)-5H-pyrazolo[4,3-c]quinolin-3-one metabolite formation after 60 mins by LC-MS analysis; assay type: ADME; settings: 1 h; procedure, shortened: as §2
[6] = Drug metabolism in human liver microsomes assessed as CYP450 mediated-O-demethylated 7-hydroxy-2-(4-methoxyphenyl)-2H-pyrazolo[4,3-c]quinolin-3(5H)-one metabolite formation after 60 mins by LC-MS analysis; assay type: ADME; settings: 1 h; procedure, shortened: as §2
[7] = Drug metabolism in mouse liver microsomes assessed as CYP450 mediated-O-demethylated 2-(4-hydroxyphenyl)-7-(trideuteriomethoxy)-5H-pyrazolo[4,3-c]quinolin-3-one metabolite formation after 60 mins by LC-MS analysis; assay type: ADME; settings: 1 h; procedure, shortened: as §2
[8] = Drug metabolism in mouse liver microsomes assessed as CYP450 mediated-O-demethylated 7-hydroxy-2-(4-methoxyphenyl)-2H-pyrazolo[4,3-c]quinolin-3(5H)-one metabolite formation after 60 mins by LC-MS analysis; assay type: ADME; settings: 1 h; procedure, shortened: as §2
HEK-293T = experiment: Cytotoxicity against HEK293T cells assessed as reduction in cell viability up to 400 uM after 48 hrs by CellTiter-Glo assay; assay type: cell-based; settings: human
Procedure, shortened: (§3)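 HEK293T and HepG2 cells grown in high-glucose DMEM with non-essential amino acids, 10 mM HEPES, penicillin/streptomycin and 10% heat-inactivated FBS. Cells were harvested with trypsin and plated; compound was pin-transferred 3 h later. Incubation was 48 h, then CellTiter-Glo luminescence was read. Controls were DMSO (negative) and a cytotoxic aminoketone (positive). Quadruplicates, three independent runs, normalized to controls, nonlinear regression.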

HepG2 = experiment: Cytotoxicity against human HepG2 cells assessed as reduction in cell viability up to 400 uM after 48 hrs by CellTiter-Glo assay; assay type: cell-based; settings: hepg2, 48 h; procedure, shortened: as §3
Mus musculus = experiment: Neurotoxicity in Swiss Webster mouse assessed as induction of motor impairment at 40 mg/kg administered via oral gavage measured after 10 to 60 mins by rotarod method; assay type: toxicity, organism-based; settings: in vivo
Procedure, shortened: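 Female mice were given a single oral gavage dose of 40 mg/kg, either in 50% PBS/40% propylene glycol/10% DMSO or, for poorly soluble compounds, in 2% polyethylene glycol plus 2.5% hydroxymethyl cellulose. Rotarod performance was tested 10, 30 and 60 min after dosing, with diazepam 5 mg/kg as positive control.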

[9] = Cmax in Wistar rat plasma at 10 mg/kg, ip administered as single dose measured at 5 to 720 mins post dose by HPLC-MS/MS analysis; assay type: ADME, organism-based; parameters: dose 10 mg/kg, route intraperitoneal
Procedure, shortened: (§4)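 Male Wistar rats (250-350 g) given a single 10 mg/kg i.p. dose of a 5 mg/ml suspension in 85% distilled water, 14% propylene glycol, 1% Tween 80. Three rats per time point (5, 20, 60, 180, 720 min). Blood and brain were collected after sacrifice. Drug was recovered by solid phase extraction and quantified by HPLC-MS/MS.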

[10] = Tmax in Wistar rat plasma at 10 mg/kg, ip administered as single dose by HPLC-MS/MS analysis; assay type: ADME, organism-based
Procedure, shortened: (§5)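 Male Wistar rats (250–350 g) received a single i.p. dose of 10 mg/kg as a 5 mg/ml suspension in 85% water, 14% propylene glycol and 1% Tween 80. Three rats per time point were sacrificed at 5, 20, 60, 180 and 720 min for plasma and brain. Samples were cleaned up by solid-phase extraction and quantified by HPLC-MS/MS.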

[11] = AUC (0 to 12 hrs) in Wistar rat plasma at 10 mg/kg, ip administered as single dose by HPLC-MS/MS analysis; assay type: ADME, organism-based; parameters: time < 12 hr, dose 10 mg/kg, route intraperitoneal
[12] = Terminal elimination half-life in Wistar rat plasma at 10 mg/kg, ip administered as single dose by HPLC-MS/MS analysis; assay type: ADME, organism-based; settings: read-out: beta t1/2 (converted); procedure, shortened: as §5
[13] = Cmax in Wistar rat brain at 10 mg/kg, ip administered as single dose measured at 5 to 720 mins post dose by HPLC-MS/MS analysis; assay type: ADME, organism-based; parameters: dose 10 mg/kg, route intraperitoneal; procedure, shortened: as §4
[14] = Tmax in Wistar rat brain at 10 mg/kg, ip administered as single dose by HPLC-MS/MS analysis; assay type: ADME, organism-based; procedure, shortened: as §5
Brain = experiment: AUC (0 to 12 hrs) in Wistar rat brain at 10 mg/kg, ip administered as single dose by HPLC-MS/MS analysis; assay type: ADME, organism-based; parameters: dose 10 mg/kg, time < 12 hr, route intraperitoneal; settings: in vivo
[15] = Terminal elimination half-life in Wistar rat brain at 10 mg/kg, ip administered as single dose by HPLC-MS/MS analysis; assay type: ADME, organism-based; settings: read-out: beta t1/2 (converted); procedure, shortened: as §5
[16] = Ratio of brain AUC (0 to t) to plasma AUC (0 to t), Kp of the compound in Wistar rat at 10 mg/kg, ip administered as single dose by HPLC-MS/MS analysis; assay type: ADME, organism-based
[17] = target: Voltage-gated inwardly rectifying potassium channel KCNH2 (Homo sapiens, UniProt Q12809); experiment: Displacement of [3H]-dofetilide from human ERG expressed in HEK cell membranes at >10 uM after 60 to 90 mins by scintillation counting
[18] = Aqueous solubility of the compound in DI water at pH 7 after 2 hrs by LC-MS analysis; assay type: physicochemical; settings: buffer, pH 7, 2 h
Procedure, shortened: (§6)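 10 mg compound dissolved in 2 mL DMAC; 10 μL of this added to 2 mL DI water (pH 7, sonicated) or 2 mL 0.01 M aq HCl (pH 2), held 2 h at 37 °C. Filtered through 0.45 micron filter, then quantified by LC-MS in SIM mode against calibration curves of standards in DMAC (n = 5); n=3.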

[19] = Solubility of the compound in 0.01M HCl at pH 2 after 2 hrs by LC-MS analysis; assay type: physicochemical; settings: buffer, pH 2, 2 h; procedure, shortened: as §6
[20] = target: Muscarinic acetylcholine receptor M4 (Homo sapiens) (UniProt P08173); experiment: Displacement of [3H]-QNB from human recombinant M4 receptor expressed in HEK293 cells at 10 uM after 60 to 90 mins by scintillation counting; assay type: cell-based
Procedure, shortened: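 Primary single-concentration radioligand displacement screen run by the NIMH Psychoactive Drug Screening Program across a 46-target panel that includes hERG. The read-out is percent inhibition of specific radioligand binding. Any compound displacing more than 50% of radioligand went on to secondary binding assays to determine Ki.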

[21] = target: GABA-A receptor; alpha-6/beta-3/gamma-2 (Homo sapiens) (UniProt P18507+P28472+Q16445); experiment: Positive allosteric modulation of GABA-A receptor alpha6beta3gamma2 (unknown origin) expressed in Xenopus laevis oocytes assessed as potentiation of EC3 GABA induced currents up to 10 uM at -60 mV holding potential by electrophysiological method; assay type: cell-based; settings: tested as the 2H-labelled form
Procedure, shortened: (§7)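 Stage 5–6 defolliculated Xenopus oocytes were injected with 2.5 ng total mRNA per oocyte: α1, α2, α3 or α5 with β3 and γ2 at 1:1:5, and α4 or α6 with β3 and γ2 at 3:1:5. Oocytes were kept ≥36 h at 18 °C in NDE medium before recording. Compounds were co-applied with GABA titrated to EC3-5 for each oocyte. Curves were fitted with the Hill equation; mean ± SEM from ≥3 oocytes across two batches.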

[22] = target: GABA-A receptor; alpha-1/beta-3/gamma-2 (Homo sapiens) (UniProt P14867+P18507+P28472); experiment: Positive allosteric modulation of GABA-A receptor alpha1beta3gamma2 (unknown origin) expressed in Xenopus laevis oocytes assessed as potentiation of EC3 GABA induced currents up to 100 uM at -60 mV holding potential by electrophysiological method relative to GABA; assay type: cell-based; settings: tested as the 2H-labelled form; procedure, shortened: as §7
[23] = target: GABA-A receptor; alpha-2/beta-3/gamma-2 (Homo sapiens) (UniProt P18507+P28472+P47869); experiment: Positive allosteric modulation of GABA-A receptor alpha2beta3gamma2 (unknown origin) expressed in Xenopus laevis oocytes assessed as potentiation of EC3 GABA induced currents up to 100 uM at -60 mV holding potential by electrophysiological method relative to GABA; assay type: cell-based; settings: tested as the 2H-labelled form; procedure, shortened: as §7
[24] = target: GABA-A receptor; alpha-3/beta-3/gamma-2 (Homo sapiens) (UniProt P18507+P28472+P34903); experiment: Positive allosteric modulation of GABA-A receptor alpha3beta3gamma2 (unknown origin) expressed in Xenopus laevis oocytes assessed as potentiation of EC3 GABA induced currents up to 100 uM at -60 mV holding potential by electrophysiological method relative to GABA; assay type: cell-based; settings: tested as the 2H-labelled form; procedure, shortened: as §7
[25] = target: GABA A receptor alpha-4/beta-3/gamma-2 (Homo sapiens) (UniProt P18507+P28472+P48169); experiment: Positive allosteric modulation of GABA-A receptor alpha4beta3gamma2 (unknown origin) expressed in Xenopus laevis oocytes assessed as potentiation of EC3 GABA induced currents up to 100 uM at -60 mV holding potential by electrophysiological method relative to GABA; assay type: cell-based; settings: tested as the 2H-labelled form; procedure, shortened: as §7
[26] = target: GABA-A receptor; alpha-5/beta-3/gamma-2 (Homo sapiens) (UniProt P18507+P28472+P31644); experiment: Positive allosteric modulation of GABA-A receptor alpha5beta3gamma2 (unknown origin) expressed in Xenopus laevis oocytes assessed as potentiation of EC3 GABA induced currents up to 100 uM at -60 mV holding potential by electrophysiological method relative to GABA; assay type: cell-based; settings: tested as the 2H-labelled form; procedure, shortened: as §7
[27] = Drug level in mouse liver microsomes treated with 7-Bromo-2-(4-methoxy-d3-phenyl)-2,5-dihydro-3H-pyrazolo[4,3-c]quinolin-3-one after 60 mins by LC-MS analysis; assay type: ADME; settings: 1 h
[28] = Drug level in human liver microsomes treated with 7-Bromo-2-(4-methoxy-d3-phenyl)-2,5-dihydro-3H-pyrazolo[4,3-c]quinolin-3-one after 60 mins by LC-MS analysis; assay type: ADME; settings: 1 h

Chain of Voltage-gated inwardly rectifying potassium channel KCNH2 (Q12809 whole entry): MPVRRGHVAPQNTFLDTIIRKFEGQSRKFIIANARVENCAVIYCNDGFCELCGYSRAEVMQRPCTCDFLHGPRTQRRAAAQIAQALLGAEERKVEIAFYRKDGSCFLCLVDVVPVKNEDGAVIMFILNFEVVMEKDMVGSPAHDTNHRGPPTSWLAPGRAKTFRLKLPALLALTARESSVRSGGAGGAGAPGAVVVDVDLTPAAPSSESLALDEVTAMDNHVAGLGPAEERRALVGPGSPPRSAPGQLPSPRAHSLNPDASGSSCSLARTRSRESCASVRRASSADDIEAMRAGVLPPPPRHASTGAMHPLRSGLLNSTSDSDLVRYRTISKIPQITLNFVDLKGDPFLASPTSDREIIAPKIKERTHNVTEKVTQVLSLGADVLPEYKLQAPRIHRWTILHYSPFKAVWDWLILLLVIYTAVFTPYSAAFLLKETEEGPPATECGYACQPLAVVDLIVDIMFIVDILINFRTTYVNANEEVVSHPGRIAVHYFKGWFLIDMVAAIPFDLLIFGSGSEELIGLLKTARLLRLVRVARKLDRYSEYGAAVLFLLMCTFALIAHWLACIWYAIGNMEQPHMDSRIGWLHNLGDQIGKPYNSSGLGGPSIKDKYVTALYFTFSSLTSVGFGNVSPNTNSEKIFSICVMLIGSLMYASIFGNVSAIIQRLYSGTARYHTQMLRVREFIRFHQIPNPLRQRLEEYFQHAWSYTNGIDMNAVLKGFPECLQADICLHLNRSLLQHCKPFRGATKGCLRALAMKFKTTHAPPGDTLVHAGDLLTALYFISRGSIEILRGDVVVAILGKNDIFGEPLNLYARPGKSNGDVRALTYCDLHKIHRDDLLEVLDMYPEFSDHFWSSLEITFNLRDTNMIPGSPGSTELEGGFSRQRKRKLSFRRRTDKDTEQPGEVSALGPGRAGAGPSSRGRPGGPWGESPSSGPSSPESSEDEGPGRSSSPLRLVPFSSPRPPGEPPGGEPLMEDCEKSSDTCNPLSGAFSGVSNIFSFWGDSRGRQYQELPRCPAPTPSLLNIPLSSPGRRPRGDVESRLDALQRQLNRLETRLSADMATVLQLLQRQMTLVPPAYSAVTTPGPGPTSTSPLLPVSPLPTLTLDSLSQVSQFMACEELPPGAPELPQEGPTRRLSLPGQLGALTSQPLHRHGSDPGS
Chain of Muscarinic acetylcholine receptor M4 (Homo sapiens) (P08173 whole entry): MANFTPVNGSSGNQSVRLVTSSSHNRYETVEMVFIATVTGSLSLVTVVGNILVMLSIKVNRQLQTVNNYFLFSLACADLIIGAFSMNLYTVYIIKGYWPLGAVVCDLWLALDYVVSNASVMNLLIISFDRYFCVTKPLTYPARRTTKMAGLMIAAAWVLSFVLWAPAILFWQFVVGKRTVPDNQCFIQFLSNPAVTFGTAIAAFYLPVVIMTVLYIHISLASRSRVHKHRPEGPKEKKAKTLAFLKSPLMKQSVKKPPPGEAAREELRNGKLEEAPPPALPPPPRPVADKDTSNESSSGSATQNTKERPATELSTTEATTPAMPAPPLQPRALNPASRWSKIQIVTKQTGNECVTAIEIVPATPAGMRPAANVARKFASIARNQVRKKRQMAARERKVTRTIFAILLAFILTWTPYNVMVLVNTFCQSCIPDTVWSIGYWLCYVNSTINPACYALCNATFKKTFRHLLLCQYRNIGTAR

SMILES: [2H]C([2H])([2H])Oc1ccc2c3nn(-c4ccc(OC)cc4)c(=O)c-3c[nH]c2c1
t1/2 (Liver): 11.1 h | remaining at 1 h, 10 µM [1]: 92% | remaining at 1 h, 10 µM [2]: 93.2% | Drug metabolism [3]: Metabolite_Detected | Drug metabolism [4]: Metabolite_Detected | Drug metabolism [5]: Metabolite_Detected | Drug metabolism [6]: Metabolite_Detected | Drug metabolism [7]: Metabolite_Detected | Drug metabolism [8]: Metabolite_Detected | Activity (HEK-293T): Non-Toxic | Activity (HepG2): Non-Toxic | Activity (Mus musculus): Non-Toxic | Cmax [9]: 3740 ng/mL | Tmax [10]: 1.67 h | AUC(0-t) at 12 h [11]: 25300 ng·h/mL | half-life [12]: 2.46 h | Cmax [13]: 657 ng/g | Tmax [14]: 2.11 h | AUC (Brain): 4125.92 ng·h/g | half-life [15]: 2.6 h | Kp [16]: 0.16 | inhibition (INH) [17]: Not Active

SMILES: COc1ccc2c3nn(-c4ccc(OC)nc4)c(=O)c-3c[nH]c2c1
remaining at 1 h, 10 µM [1]: 92.8% | remaining at 1 h, 10 µM [2]: 74.8% | solubility [18]: 67.2 µM (≈ 21.7 µg/mL) | solubility [19]: 115.4 µM (≈ 37.2 µg/mL) | inhibition [20]: Active | Activity (Mus musculus): Non-Toxic | Activity [21]: Active | Activity [22]: inactive | Activity [23]: inactive | Activity [24]: inactive | Activity [25]: inactive | Activity [26]: inactive | inhibition (INH) [17]: Not Active

Drug metabolism [27]: Metabolite_Detected | Drug metabolism [28]: Metabolite_Detected
SMILES: O=c1c2c[nH]c3cc(Br)ccc3c-2nn1-c1ccc(O)cc1
